The values below come from ChEMBL document CHEMBL2390828, “Synthesis and biological characterization of spiro[2H-(1,3)-benzoxazine-2,4'-piperidine] based histone deacetylase inhibitors” (Eur J Med Chem, 2013).

System in one data set: not listed separately
Nature of the data set: Metabolic stability in human liver microsomes after 30 mins by LC-MS/MS analysis. The conditions noted are these: read-out: Stability. It is filed as ADME, Microsome. The method in brief:
(§1)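 Compounds were incubated with mouse or human liver microsomal preparation for 30 min at 37 °C. The reaction was stopped with CH3CN. Unmetabolized compound was quantified by LC-MS/MS in MRM mode and reported as percent remaining. Replicates n ≥ 2, mean values given.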
(In general: Microsomes from liver hold many membrane-bound enzymes, among them those of drug oxidation.)
`O=C(/C=C/c1ccc2c(c1)C(=O)NC1(CCN(CCc3ccccc3)CC1)O2)NO`: the remaining at 0.5 h worked out at 68%.
On to `CN1CCC2(CC1)Oc1ccc(/C=C/C(=O)NO)cc1C(=O)N2Cc1ccccc1`, for which the remaining at 0.5 h was 53%.

System in the next data set: not listed separately
Nature of the data set: Metabolic stability in mouse liver microsomes after 30 mins by LC-MS/MS analysis. It is filed as ADME, Microsome. The following applies: read-out: Stability. The method in brief: as §1
As to `O=C(/C=C/c1ccc2c(c1)C(=O)NC1(CCN(CCc3ccccc3)CC1)O2)NO`, the remaining at 0.5 h turned out to be 46%.
The same measure, in the same setting: the same measure for `CN1CCC2(CC1)Oc1ccc(/C=C/C(=O)NO)cc1C(=O)N2Cc1ccccc1`: 19%.

A further data set deals with A549. Nature of the data set: Cytotoxicity against human A549 cells. It is filed as functional, cell-based.
Conditions: not given
Turning to `CN1CCC2(CC1)Oc1ccc(/C=C/C(=O)NO)cc1C(=O)N2C`, the IC50 turned out to be 3540 nM.
Compound `CN1C(=O)c2cc(/C=C/C(=O)NO)ccc2OC12CCN(CCc1ccccc1)CC2` gave an IC50 of 2550 nM.
Consider `O=C(/C=C/c1ccc2c(c1)C(=O)NC1(CCN(CCc3ccccc3)CC1)O2)NO`, for which the IC50 came out at 1420 nM.
With `CN1CCC2(CC1)Oc1ccc(/C=C/C(=O)NO)cc1C(=O)N2Cc1ccccc1`, the IC50 came to 912 nM.

A further data set concerns HCT-116. The data set is described as follows: Cytotoxicity against human HCT116 cells. The data set is classed as functional, cell-based.
Conditions: not given
In turn, `CN1CCC2(CC1)Oc1ccc(/C=C/C(=O)NO)cc1C(=O)N2C` showed an IC50 of 1400 nM.
Regarding `CN1C(=O)c2cc(/C=C/C(=O)NO)ccc2OC12CCN(CCc1ccccc1)CC2`, it took 1060 nM to reach half-maximal inhibition (IC50).
In the case of `O=C(/C=C/c1ccc2c(c1)C(=O)NC1(CCN(CCc3ccccc3)CC1)O2)NO`, the 50% inhibitory concentration (IC50) stood at 469 nM.
On to `CN1CCC2(CC1)Oc1ccc(/C=C/C(=O)NO)cc1C(=O)N2Cc1ccccc1`, for which the midpoint of inhibition, the IC50, lay at 326 nM.

The test system of a further data set is K562. Nature of the data set: Cytotoxicity against human K562 cells. It is filed as functional, cell-based.
Conditions: not given
`CN1CCC2(CC1)Oc1ccc(/C=C/C(=O)NO)cc1C(=O)N2C` registered a 50% inhibitory concentration (IC50) of 1700 nM.
In turn, `CN1C(=O)c2cc(/C=C/C(=O)NO)ccc2OC12CCN(CCc1ccccc1)CC2` displayed a half-maximal inhibitory concentration (IC50) of 795 nM.
The same measure, in the same setting: the same measure for `O=C(/C=C/c1ccc2c(c1)C(=O)NC1(CCN(CCc3ccccc3)CC1)O2)NO`: 494 nM.
Consider `CN1CCC2(CC1)Oc1ccc(/C=C/C(=O)NO)cc1C(=O)N2Cc1ccccc1`, for which the IC50 was 360 nM.

A further data set concerns the target Histone deacetylase. The data set is described as follows: Inhibition of HDAC in human Hela cell nuclear extract after 15 mins.
Conditions: not given
It is filed as protein assay.
Compound `CN1CCC2(CC1)Oc1ccc(/C=C/C(=O)NO)cc1C(=O)N2C` returned an IC50 of 527 nM.
Consider `CN1C(=O)c2cc(/C=C/C(=O)NO)ccc2OC12CCN(CCc1ccccc1)CC2`, for which the IC50 is 258 nM.
For the compound `O=C(/C=C/c1ccc2c(c1)C(=O)NC1(CCN(CCc3ccccc3)CC1)O2)NO`, the IC50 was 91 nM.
`CN1CCC2(CC1)Oc1ccc(/C=C/C(=O)NO)cc1C(=O)N2Cc1ccccc1` registered a 50% inhibitory concentration (IC50) of 174 nM.

Broadly, the IC50 is the concentration at which inhibition is half-maximal.
